From ChEMBL document CHEMBL1121429, “Soft drugs. 1. Labile quaternary ammonium salts as soft antimicrobials” (J Med Chem, 1980)

Tests used:
[1] = system: Pseudomonas aeruginosa; assay: Sterilization time for contact germicidal efficiency (CGE) of salt was tested against Pseudomonas aeruginosa at pH 7.0, concentration 254 ppm; assay type: functional
[2] = system: Staphylococcus aureus; assay: Sterilization time for contact germicidal efficiency (CGE) of salt was tested against Staphylococcus aureus at pH 7.0, concentration 254 ppm; assay type: functional
[3] = system: Streptococcus pyogenes; assay: Sterilization time for contact germicidal efficiency (CGE) of salt was tested against Streptococcus pyogenes at pH 7.0, concentration 254 ppm; assay type: functional
[4] = Toxicity of the salt was tested on white swiss male mice after oral administration; assay type: organism-based; details: mouse, in vivo
Outline: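 Male White Swiss mice (MCR-ICR), 20-23 g, 10-20 per dose, dosed orally. At higher doses the salt was given in 0.8% NaCl brought to pH 5.84 with sodium bicarbonate. LD50 was calculated by Litchfield–Wilcoxon.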

[5] = Toxicity of the salt was tested on white swiss male mice after intraperitoneal administration; assay type: organism-based; details: mouse, in vivo, ip
Outline: (§1)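 Male White Swiss mice (MCR-ICR), 20-23 g, 10-20 per dose. Salt given in isotonic NaCl, pH 7.0 (adjusted with sodium bicarbonate). LD50 with confidence limits was calculated by Litchfield–Wilcoxon.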

[6] = Toxicity of the salt was tested on white swiss male mice after intravenous administration; assay type: organism-based; details: mouse, in vivo; outline: as §1
[7] = system: Salmonella typhimurium; assay: Minimum inhibitory concentration of salt was tested against Salmonella Typhimurium […] at 0.1 M NaH2PO4 adjusted to pH 7.0; assay type: functional; details: Salmonella enterica
[8] = system: Pseudomonas aeruginosa; assay: Sterilization time for contact germicidal efficiency (CGE) of salt was tested against at Pseudomonas aeruginosa at pH 7.0, concentration 1042.1 ppm; assay type: functional
Outline: (§2)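 Test solutions of the quaternary salt in buffer stood 30 min at room temperature. 0.2 mL of overnight broth culture was added to 5 mL of solution. Inocula: S. aureus ATCC 6538 6-8 × 10^6 cfu/mL, P. aeruginosa ATCC 9027 12-13 × 10^6/mL, S. pyogenes ATCC 19615 5 × 10^6 cfu/mL. At 0.5-30 min intervals a loop was subcultured into nutrient broth and incubated 7 days at 37 °C. Sterilization time is the first interval giving no growth.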

[9] = system: Streptococcus pyogenes; assay: Sterilization time for contact germicidal efficiency (CGE) of salt was tested against at Streptococcus pyogenes at pH 7.0, concentration 1042.1 ppm; assay type: functional
Outline: (§3)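 Streptococcus pyogenes ATCC 19615 overnight culture, 5 × 10^6 cfu/mL; 0.2 mL into 5 mL test solution of salt in buffer, left 30 min at room temperature beforehand. At timed intervals (0.5 to 30 min), a 3-mm loop was transferred to sterile nutrient broth and incubated at 37 °C for 7 days. Sterilization time is the shortest interval without growth; buffer-only and viability controls were run.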

[10] = system: Staphylococcus aureus; assay: Sterilization time for contact germicidal efficiency (CGE) of salt was tested against Staphylococcus aureus at pH 7.0, concentration 1042.1 ppm; assay type: functional; outline: as §2
[11] = system: Streptococcus pyogenes; assay: Sterilization time for contact germicidal efficiency (CGE) of salt was tested against at Streptococcus pyogenes at pH 6.0, concentration 1007 ppm; assay type: functional, organism-based
[12] = system: Salmonella typhimurium
[13] = system: Pseudomonas aeruginosa; assay: Sterilization time for contact germicidal efficiency (CGE) of salt was tested against at Pseudomonas aeruginosa at pH 8.0, concentration 1042 ppm; assay type: functional, organism-based
[14] = system: Staphylococcus aureus; assay: Sterilization time for contact germicidal efficiency (CGE) of salt was tested against at Staphylococcus aureus at pH 6.0, concentration 1007 ppm; assay type: functional, organism-based
[15] = system: Pseudomonas aeruginosa; assay: Sterilization time for contact germicidal efficiency (CGE) of salt was tested against at Pseudomonas aeruginosa at pH 7.0, concentration 1031 ppm; assay type: functional, organism-based
[16] = system: Staphylococcus aureus; assay: Minimum inhibitory concentration of salt was tested against Staphylococcus aureus aureus at 0.1 M NaH2PO4 adjusted to pH 7.0; assay type: functional
Outline: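 Bacteria grown 18-20 h at 37 °C in tryptose phosphate broth, adjusted to OD650 0.01, then diluted into double-strength medium to about 2 × 10^5 viable organisms/mL. Compound in 0.1 M NaH2PO4 pH 7.0 was serially twofold diluted into sterile water and added 1:1 to the cultures. MIC read after 18-20 h at 37 °C, with viability, sterility and buffer controls.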

[17] = system: Staphylococcus aureus; assay: Sterilization time for contact germicidal efficiency (CGE) of salt was tested against Staphylococcus aureus at pH 7.0, concentration 1031 ppm; assay type: functional, organism-based
[18] = system: Staphylococcus aureus; assay: Sterilization time for contact germicidal efficiency (CGE) of salt was tested against at Staphylococcus aureus at pH 8.0, concentration 1042 ppm; assay type: functional, organism-based
[19] = system: Staphylococcus aureus; assay: Sterilization time for contact germicidal efficiency (CGE) of salt was tested against at Staphylococcus aureus at pH 7.0, concentration 1031 ppm; assay type: functional, organism-based
[20] = system: Pseudomonas aeruginosa
[21] = system: Streptococcus pyogenes
[22] = system: Pseudomonas aeruginosa; assay: Sterilization time for contact germicidal efficiency (CGE) of salt was tested against at Pseudomonas aeruginosa at pH 6.0, concentration 1007 ppm; assay type: functional, organism-based
[23] = system: Bacillus subtilis
[24] = system: Streptococcus pyogenes; assay: Sterilization time for contact germicidal efficiency (CGE) of salt was tested against at Streptococcus pyogenes at pH 7.0, concentration 1031 ppm; assay type: functional, organism-based
[25] = system: Streptococcus pyogenes; assay: Sterilization time for contact germicidal efficiency (CGE) of salt was tested against at Streptococcus pyogenes at pH 8.0, concentration 1042 ppm; assay type: functional, organism-based
[26] = system: Pseudomonas aeruginosa; assay: Sterilization time for contact germicidal efficiency (CGE) of salt was tested against Pseudomonas aeruginosa at pH 7.0, concentration 610 ppm; assay type: functional; outline: as §2
[27] = system: Streptococcus pyogenes; assay: Sterilization time for contact germicidal efficiency (CGE) of salt was tested against Streptococcus pyogenes at pH 7.0, concentration 610 ppm; assay type: functional; outline: as §2
[28] = system: Staphylococcus aureus; assay: Sterilization time for contact germicidal efficiency (CGE) of salt was tested against Staphylococcus aureus at pH 7.0, concentration 610 ppm; assay type: functional; outline: as §2
[29] = system: Streptococcus pyogenes; assay: Minimum inhibitory concentration of salt was tested against Streptococcus pyogenes aureus at 0.1 M NaH2PO4 adjusted to pH 7.0; assay type: functional
[30] = system: Bacillus subtilis; assay: Minimum inhibitory concentration of salt was tested against Bacillus subtilis at 0.1 M NaH2PO4 adjusted to pH 7.0; assay type: functional
[31] = system: Staphylococcus aureus; assay: Sterilization time for contact germicidal efficiency (CGE) of salt was tested against Staphylococcus aureus at pH 7.0, concentration 1116.0 ppm; assay type: functional; outline: as §2
[32] = system: Streptococcus pyogenes; assay: Sterilization time for contact germicidal efficiency (CGE) of salt was tested against at Streptococcus pyogenes at pH 7.0, concentration 1116.0 ppm; assay type: functional; outline: as §3
[33] = system: Pseudomonas aeruginosa; assay: Sterilization time for contact germicidal efficiency (CGE) of salt was tested against at Pseudomonas aeruginosa at pH 7.0, concentration 1116.0 ppm; assay type: functional; outline: as §2
[34] = system: Pseudomonas aeruginosa; assay: Minimum inhibitory concentration of salt was tested against Pseudomonas aeruginosa at 0.1 M NaH2PO4 adjusted to pH 7.0; assay type: functional
[35] = system: Staphylococcus aureus; assay: Sterilization time for contact germicidal efficiency (CGE) of salt was tested against at Staphylococcus aureus at pH 6.0, concentration 1016 p.p.m.; assay type: functional
Outline: (§4)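 Staphylococcus aureus ATCC 6538, overnight broth culture at 6-8 × 10^6 cfu/mL; 0.2 mL inoculated into 5 mL of buffered quaternary salt solution pre-held 30 min at room temperature. Loop subcultures (3 mm) taken at 0.5-30 min intervals into nutrient broth, incubated at 37 °C for 7 days and read daily. The endpoint is the earliest time giving a growth-free subculture.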

[36] = system: Staphylococcus aureus; assay: Sterilization time for contact germicidal efficiency (CGE) of salt was tested against Staphylococcus aureus at pH 7.0 in horse serum at contact time=15 min; assay type: functional
Outline: (§5)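 S. aureus ATCC 6538 CGE screen with solutions in 0.1 M NaH2PO4 pH 7.0 diluted with 10% horse serum in distilled water, adjusted to pH 7 with CO2. Contact times of 0-15 min were used. Overnight culture was added, and loop subcultures taken at 0.5-30 min were grown 7 days at 37 °C in nutrient broth. Sterilization time is the first interval giving no growth.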

[37] = system: Staphylococcus aureus; assay: Sterilization time for contact germicidal efficiency (CGE) of salt was tested against at Staphylococcus aureus at pH 7.0, concentration 1027 ppm; assay type: functional; outline: as §4
[38] = system: Streptococcus pyogenes; assay: Sterilization time for contact germicidal efficiency (CGE) of salt was tested against at Streptococcus pyogenes at pH 7.0, concentration 1027 ppm; assay type: functional; outline: as §3
[39] = system: Staphylococcus aureus; assay: Sterilization time for contact germicidal efficiency (CGE) of salt was tested against Staphylococcus aureus at pH 7.0 in horse serum at contact time=10 min; assay type: functional; outline: as §5
[40] = system: Streptococcus pyogenes; assay: Sterilization time for contact germicidal efficiency (CGE) of salt was tested against at Streptococcus pyogenes at pH 6.0, concentration 1016 ppm; assay type: functional; outline: as §3
[41] = system: Staphylococcus aureus; assay: Sterilization time for contact germicidal efficiency (CGE) of salt was tested against Staphylococcus aureus at pH 7.0 in horse serum at contact time=0 min; assay type: functional; outline: as §5
[42] = system: Streptococcus pyogenes; assay: Sterilization time for contact germicidal efficiency (CGE) of salt was tested against at Streptococcus pyogenes at pH 8.0, concentration 1022 ppm; assay type: functional; outline: as §3
[43] = system: Staphylococcus aureus; assay: Sterilization time for contact germicidal efficiency (CGE) of salt was tested against Staphylococcus aureus at pH 7.0 in horse serum at contact time=5 min; assay type: functional; outline: as §5
[44] = system: Staphylococcus aureus; assay: Sterilization time for contact germicidal efficiency (CGE) of salt was tested against Staphylococcus aureus at pH 7.0 in water diluent; assay type: functional; outline: as §2
[45] = system: Pseudomonas aeruginosa; assay: (§6) Sterilization time for contact germicidal efficiency (CGE) of salt was tested against at Pseudomonas aeruginosa at pH 7.0, concentration 1027 ppm; assay type: functional; outline: as §2
[46] = system: Pseudomonas aeruginosa; assay: as §6; assay type: functional; outline: as §2; remark: listed apart in the source
[47] = system: Staphylococcus aureus; assay: Sterilization time for contact germicidal efficiency (CGE) of salt was tested against at Staphylococcus aureus at pH 8.0, concentration 1022 ppm; assay type: functional; outline: as §4
[48] = system: Staphylococcus aureus; assay: Sterilization time for contact germicidal efficiency (CGE) of salt was tested against Staphylococcus aureus at pH 7.0, concentration 1027 ppm; assay type: functional; outline: as §2
[49] = system: Pseudomonas aeruginosa; assay: Sterilization time for contact germicidal efficiency (CGE) of salt was tested against at Pseudomonas aeruginosa at pH 8.0, concentration 1022 ppm; assay type: functional
Outline: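 Pseudomonas aeruginosa ATCC 9027 overnight broth culture (12-13 × 10^6 organisms/mL); 0.2 mL added to 5 mL buffered salt solution held 30 min at room temperature. At intervals from 0.5 to 30 min, a 3-mm loop was subcultured into nutrient broth and incubated at 37 °C for 7 days. Sterilization time is the shortest interval whose subculture gave no growth.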

[50] = system: Pseudomonas aeruginosa; assay: Sterilization time for contact germicidal efficiency (CGE) of salt was tested against at Pseudomonas aeruginosa at pH 6.0, concentration 1016 ppm; assay type: functional; outline: as §2

Compound: Cn1ccnc1 [1-METHYLIMIDAZOLE]
- Time [1]: >30 min
- Time [2]: >30 min
- Time [3]: >30 min

Compound: CCCCCCCCCCCC(=O)OC[N+]1=CN(C)CC1.[Cl-]
- LD50 [4]: 4110 mg/kg
- LD50 [5]: 155 mg/kg
- LD50 [6]: 75 mg/kg

Compound: CCCCCCCCCCCCCCCC(=O)OC[n+]1ccccc1.[Cl-]
- MIC [7]: 1070 µg/mL

Compound: CCCCCCCCCCCCCC(=O)OC[n+]1ccccc1.[Cl-]
- Time [8]: 1 min
- Time [9]: 0.5 min
- Time [10]: 1 min

Compound: Hexadecyl-trimethyl-ammonium bromide
- TIME [11]: 0.00833 h
- MIC [12]: 64.3 p.p.m.
- TIME [13]: 0.00833 h
- TIME [14]: 0.00833 h
- TIME [15]: 0.00833 h
- MIC [16]: < 2 p.p.m.
- TIME [17]: 0.00833 h
- TIME [18]: 0.00833 h
- TIME [19]: 0.00833 h
- MIC [20]: 128 p.p.m.
- MIC [21]: < 2 p.p.m.
- TIME [22]: 0.00833 h
- MIC [23]: < 2 p.p.m.
- TIME [24]: 0.00833 h
- TIME [25]: 0.00833 h

Compound: CCCCCCCCCCCC(=O)O [DODECANOATE]
- Time [26]: >30 min
- Time [27]: >30 min
- Time [28]: >30 min

Compound: CCCCCCCCCCCC(=O)OC[n+]1cccc(C(=O)NCC)c1.[Cl-]
- MIC [29]: 32.6 µg/mL
- MIC [16]: 130 µg/mL
- MIC [30]: 32.6 µg/mL
- Time [31]: 0.5 min
- Time [32]: 0.5 min
- Time [33]: 3 min
- MIC [34]: 1040 µg/mL
- MIC [7]: 522 µg/mL

Compound: CCCCCCCCCCCC(=O)OC[N+]12CCC(CC1)CC2.[Cl-]
- MIC [29]: 4.1 µg/mL
- Time [35]: 1 min
- Time [36]: >30 min
- MIC [16]: 16.4 µg/mL
- Time [37]: 0.5 min
- MIC [30]: 32.8 µg/mL
- Time [38]: 0.5 min
- Time [39]: 5 min
- Time [40]: 0.5 min
- Time [41]: 1 min
- Time [42]: 2 min
- Time [43]: 3 min
- Time [44]: 0.5 min
- Time [45]: 3 min
- Time [46]: 0.5 min
- MIC [34]: 1050 µg/mL
- Time [47]: 0.5 min
- Time [48]: 0.5 min
- Time [49]: 0.5 min
- Time [50]: 0.5 min
- MIC [7]: 262 µg/mL

Compound: CCCCCCCCCCCCCCCC(=O)OC[N+]1=CN(C)CC1.[Cl-]
- MIC [29]: > 42.4 µg/mL
- MIC [16]: 1.3 µg/mL
- MIC [30]: > 42.4 µg/mL
- MIC [34]: > 42.4 µg/mL
- MIC [7]: > 42.4 µg/mL
